# From PubChem
# PG9 Ab binder: PG9 antibody binding by small molecule; TR-FRET gp120-PG9 antibody binding; inhibition, % at 6.7 µM; actives 0.43% (n = 360,000); AID 624416; in the data active = inhibition above about 8.5%
# NR2E3 ag-1: agonists of human NR2E3 nuclear receptor | inhibition of corepressor binding, % at 3.98 µM | actives 0.35% (n = 360,000) | CHO-S Gal4-NCOR/VP16-NR2E3 two-hybrid, luciferase;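 active = inhibition above the mean of all tested compounds plus 3 SD, cut at about 70% in these data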;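 note: 0% = DMSO with NR2E3 transfected cells and 100% = cells lacking NR2E3 construct; higher means lower luciferase signal from less NR2E3 corepressor binding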
# rCAG binder: molecules binding r(CAG) RNA repeats; r(CAG) RNA repeat, TO-PRO-1 dye displacement fluorescence; inhibition, % at 3 µM; actives 1.3% (n = 370,000);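 active = inhibition above the plate cutoff, the mean of all test compounds on that plate plus 3 SD, cut at about 35% in these data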;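 note: 0% = DMSO alone and 100% = 100 µM mitoxantrone as full dye displacement; higher means more dye released from RNA so lower well fluorescence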
# NR2E3 ag-2: activates human photoreceptor nuclear receptor NR2E3; actives 0.12% (n = 320,000); inhibition of corepressor binding, % at 4.78 µM; AID 2300; GST-NR2E3/biotin-RetCOR TR-FRET, 1536-well;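 active = percent inhibition above the cutoff of mean plus 3 SD of all tested compounds, set per screening campaign, cut at about 20% in these data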;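 note: 0% = DMSO wells and 100% = biotin wells as full block of FRET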
#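 System: GST-tagged NR2E3 plus biotinylated RetCOR corepressor; Amount: 1.35 nM GST-tagged NR2E3 final; Dosing: single nominal compound dose of 4.8 µM; Schedule: 5 h incubation at 4 °C; Technique: TR-FRET with europium anti-GST and streptavidin-D2, 340 nm excitation; Controls: biotin wells as high control, 0.6% DMSO wells as low control.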
# Rev-erbA mod: Rev-erb alpha (human) modulation; P20393; actives 0.79% (n = 370,000); activity, % at 10 µM; Rev-erbα–FITC-DNA binding, fluorescence polarization, 90 min;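 active = activity above about 14%, limit read from the data; passing the limit was not always enough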;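 note: 0% = DMSO wells with 35 nM protein and 100% = DMSO wells with 750 nM protein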
# Target sequence (P20393 whole entry, looked up): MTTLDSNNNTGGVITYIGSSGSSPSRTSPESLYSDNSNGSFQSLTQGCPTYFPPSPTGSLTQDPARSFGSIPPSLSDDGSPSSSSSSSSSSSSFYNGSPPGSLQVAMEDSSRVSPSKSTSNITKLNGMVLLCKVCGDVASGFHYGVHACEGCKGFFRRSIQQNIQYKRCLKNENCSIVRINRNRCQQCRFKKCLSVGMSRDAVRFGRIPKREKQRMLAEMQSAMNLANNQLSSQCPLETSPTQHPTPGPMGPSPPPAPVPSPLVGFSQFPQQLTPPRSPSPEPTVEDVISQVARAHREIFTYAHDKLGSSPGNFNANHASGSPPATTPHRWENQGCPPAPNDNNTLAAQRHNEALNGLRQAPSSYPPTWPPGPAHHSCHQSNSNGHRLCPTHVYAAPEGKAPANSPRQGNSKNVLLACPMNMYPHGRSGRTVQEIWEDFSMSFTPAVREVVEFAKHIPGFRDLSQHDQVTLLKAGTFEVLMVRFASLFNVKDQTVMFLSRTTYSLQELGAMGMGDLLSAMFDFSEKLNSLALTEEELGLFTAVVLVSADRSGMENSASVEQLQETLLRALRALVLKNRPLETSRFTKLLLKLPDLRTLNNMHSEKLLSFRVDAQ
# NR2E3 ag confirm: confirmation of human NR2E3 agonists | shares compounds with NR2E3 ag-1 | CHO-S mammalian two-hybrid NR2E3-NCOR, luciferase luminescence | inhibition, % at 3.98 µM | actives 51% (n = 2,300);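 active = average inhibition above a cutoff equal to the mean inhibition of all tested compounds plus one SD, cut at about 70% in these data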;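 note: 0% = DMSO in NR2E3 cells and 100% = DMSO in cells lacking NR2E3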
# VP16 counter: GAL4-VP16 reporter inhibition in NR2E3 agonist counterscreen | inhibition, % at 3.98 µM | CHO-S GAL4-VP16 luciferase reporter, luminescence | AID 624379 | shares compounds with NR2E3 ag-1 | actives 29% (n = 2,300);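 active = mean inhibition above a cutoff equal to the average over all tested compounds plus one standard deviation, cut at about 70% in these data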;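 note: luciferase from a UAS reporter driven by GAL4-VP16 transactivation; 0% = DMSO with VP16-transfected cells and 100% = DMSO with cells lacking VP16; higher means less reporter light so more repression of VP16 activity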
# * hit, by the source's call; . = no result shown. Hits are enriched below; roughly 2.6% of the tested compounds scored in any of these assays.
SMILES,PG9 Ab binder,NR2E3 ag-1,rCAG binder,NR2E3 ag-2,Rev-erbA mod,NR2E3 ag confirm,VP16 counter
COC(=O)c1cc2c(c3c4cc(C#N)ccc4n(S(=O)(=O)c4ccc(C)cc4)c13)C(=O)N(C)C2,0.9,.,18.2,.,1.5,.,.
COc1ccc(CNC(=O)c2c(N)[nH]c(C(=O)c3ccccc3)c2-c2ccc3ccccc3c2)cc1OC,0.4,.,8.1,.,-6.6,.,.
N#CC(c1cccc(Cl)c1)c1ccc2c(C(F)(F)F)cc(C(F)(F)F)nc2n1 (stereo not given),1.8,110.3*,-1.2,0.6,-0.7,99.4*,90.6*
c1ccc(Cn2cc(CCOCc3ccccn3)c3ccccc32)cc1,-1.4,.,6.8,.,11.9,.,.
Cc1ccc2c(c1C)-c1c(ccc(C)c1C)C(=O)C2=O,4.2,60.4,3.2,.,1.5,47.5,24.0
COc1ccc(NC(=O)C(C)N2c3cccc4cccc(c34)S2(=O)=O)cc1OC (stereo not given),1.5,62.9,5.8,1.0,1.0,65.5,47.9
COc1cccc(NC(=O)Nc2ccc(Cc3ccncc3)cc2)c1,1.1,55.3,1.4,-2.6,0.5,41.5,30.2
CCCCCCCCNc1ncnc2[nH]ncc12,-1.7,73.1*,-2.5,.,0.8,84.1*,72.7*
Cc1ccccc1-c1nnn(Cc2cccc(S(=O)(=O)N3CCOCC3)c2)n1,0.5,64.1,1.3,-1.4,1.4,13.3,30.6
CCOC(=O)CCc1ccc(NC(=O)/C=C/c2ccc([N+](=O)[O-])o2)cc1,-4.5,-0.3,5.9,.,-1.1,.,.
CC(C)C1CC(N(C)C)=CC(=S)N1 (stereo not given),-1.2,.,4.5,.,-6.1,.,.
CC(=O)N1CC(C)Sc2ccc(S(=O)(=O)NCCc3cccc(C)c3)cc21 (stereo not given),-1.6,79.0*,-3.4,1.4,0.2,77.4*,70.0
S=c1nc2ccccc2c2nc(-c3ccccc3)[nH]n12,3.8,83.0*,15.2,1.1,-7.8,-55.9,-63.1
CC(=O)N1c2ccc(S(=O)(=O)N3CCC(C(=O)Nc4cccc(C)n4)CC3)cc2CC1C (stereo not given),-2.0,49.7,-2.5,-3.8,-2.1,17.9,5.5
CCCCN1C(=O)C(=O)N(CC(=O)c2cc(C)n(C3CC3)c2C)C1=O,0.1,-37.9,0.6,3.6,-3.0,.,.
Cc1ccc(C(=O)OCC(=O)N2CCC(C)CC2)cc1S(=O)(=O)N1CCOCC1,2.9,-19.8,-0.4,.,1.2,.,.
Cc1[nH]c(-c2ccccn2)nc(=S)c1Cl,-2.2,7.1,-3.7,-1.8,2.4,.,.
O=C(Cn1cnc2ccccc21)Nc1ccc2c(c1)OCCCO2,-2.1,49.8,-0.5,1.2,0.3,38.7,30.5
CC(=O)N1c2ccc(S(=O)(=O)N3CCC(C(=O)Nc4cccc(C(F)(F)F)c4)CC3)cc2CC1C (stereo not given),1.7,58.5,4.5,-1.3,3.2,61.3,43.9
Cn1nnnc1Sc1ncnc2scc(-c3ccccc3Br)c12,-1.7,64.1,-3.8,2.7,-0.9,26.7,58.7
CCOC(=O)c1sc2ccc(S(=O)(=O)N3CCCCC3)cc2c1N,-0.8,10.4,3.9,6.1,3.9,.,.
CCCc1ccc(-c2ccc(/C=C/C(=O)O)cc2)nc1,-2.9,75.1*,5.7,-1.2,-2.5,85.2*,61.1
COc1ccc(/C=C/C(=O)NCCc2ccc(OC)c(OC)c2)cc1,-0.4,-2.6,-7.8,-4.0,-6.1,.,.
CC(C)N(C(=O)[C@H]1C[C@H](CC(=O)NCCC2=CCCCC2)C(=O)N2CCc3c([nH]c4cc(-c5ccco5)ccc34)[C@]12C)C(C)C,-0.7,0.8,17.0,.,4.0,.,.
Cc1cc2nc(-c3ccc(Cl)cc3)c(Cc3cccc(Cl)c3)n2c(C)c1Br,-0.1,3.3,25.4,.,-1.4,.,.
SMILES,PG9 Ab binder,NR2E3 ag-1,rCAG binder,NR2E3 ag-2,Rev-erbA mod,NR2E3 ag confirm,VP16 counter
O=C(Nc1ccc(C(=O)O)cc1)/C(=C\c1ccco1)NC(=O)c1ccccc1,-1.5,-3.9,3.4,1.8,3.2,.,.
O=C(Nc1ccc(F)cc1)Nc1cc(OCC(F)(F)F)cc(OCC(F)(F)F)c1,-0.2,49.4,4.6,-1.9,1.5,97.6*,85.1*
Cc1noc(C)c1S(=O)(=O)Nc1ccc(C(=O)N2CCN(c3ccc(Cl)cc3)CC2)cc1,-1.9,65.4,15.2,-0.9,1.3,85.8*,52.7
NS(=O)(=O)c1ccc(CCNc2nn3c(-c4cccc(OC(F)(F)F)c4)cnc3s2)cc1,1.5,93.7*,6.8,.,13.9,89.7*,52.9
COc1ccc(CN2CCS(=O)(=O)CC2)cc1OC,0.6,-6.5,-2.4,0.2,1.7,.,.
COc1ccc(N2CCN(C(=O)Cn3c(=O)[nH]c4ccccc4c3=O)CC2)cc1,-0.6,.,-2.2,0.7,0.2,.,.
COC(=O)[C@]12CCCCC=C1N(Cc1ccc(Cl)cc1Cl)C(=O)[C@H](CC(=O)NCC1CCCCC1)C2,1.0,-12.5,9.1,.,-0.8,.,.
COc1ccc(/C(C)=N/NC(=S)NCCc2ccccc2)cc1,0.0,70.1,-4.4,1.1,0.2,1.6,1.0
COCCNC(=O)/C(C#N)=C1\N=C(NC(=O)c2cccs2)c2ccccc21,-0.8,-0.9,4.2,-3.0,-4.3,.,.
CC(C)Nc1ncnc2c1ncn2[C@H]1CN(Cc2ccc(Cl)cc2)C[C@@H](CO)O1,1.7,9.6,1.0,.,1.2,.,.
Cc1cc(C(=O)CSc2ccc(F)cc2)cc(C)c1OC(=S)N(C)C,0.1,63.0,0.7,1.9,-2.1,42.9,9.1
Cc1nc2ccc(NC(=O)CCS(=O)(=O)c3ccccc3)cc2s1,2.7,-50.6,-2.0,-1.2,4.2,.,.
CO[C@@H]1[C@H](O)CC[C@]2(O)CN(c3ccc(F)cc3)[C@](C)([C@H](O)CC=C(C)C)[C@@H]12,-1.4,.,5.0,.,4.3,.,.
COc1cc(/C=N/NC(=O)c2nc(-c3ccccc3)n(-c3ccccc3)n2)ccc1O,-0.4,-0.4,1.4,-1.8,-9.1,.,.
c1ccc(-c2noc(-c3ccc4ccccc4c3)n2)nc1,.,48.4,.,-1.6,.,18.7,-44.3
CC(=O)c1ccc(NC(=S)NC(=O)/C=C/c2ccc(F)cc2)cc1,.,11.0,.,6.0,.,.,.
C=C1C(=O)OC2C=C(CO)C3OC3C3OC3(C)CC(OC(=O)/C(=C/C)COC(C)=O)C12 (stereo not given),0.1,85.8*,1.3,.,-0.2,30.3,20.6
